Values after ≈ are worked out from the molar mass of the structure shown. Active and inactive are the calls of the source. The rule behind the calls is not given here. Bridge positions count the residues as written; N and C are the ends. Square brackets hold non-standard residues; d marks the D form. Peptide text beside a SMILES is read from it. Dab = NCC[C@H](N)C(=O)O
Tests used:
[1] = test system: Escherichia coli; assay: Antimicrobial activity against LPS-deffective Escherichia coli OC2530 by broth microdilution method; assay type: functional
In short: (§1)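 MICs by CLSI broth microdilution. Where polymyxin B nonapeptide was included, it was present at 2 μg/ml alongside the test compound.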

[2] = test system: Escherichia coli; assay: Antimicrobial activity against Escherichia coli OC2605 by broth microdilution method; assay type: functional
In short: (§2)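 CLSI broth microdilution MIC; strains from the sponsor's in-house collection.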

[3] = test system: Escherichia coli; assay: Antimicrobial activity against Escherichia coli OC9040 by broth microdilution method; assay type: functional; in short: as §1
[4] = test system: Escherichia coli; assay: Antimicrobial activity against Escherichia coli ATCC 25922 by broth microdilution method; assay type: functional; in short: as §1
[5] = test system: Enterococcus faecalis; assay: Antimicrobial activity against Enterococcus faecalis ATCC 29212 by broth microdilution method; assay type: functional; in short: as §1
[6] = test system: Enterococcus faecium; assay: Antimicrobial activity against Enterococcus faecium OC3312 by broth microdilution method; assay type: functional; in short: as §1
[7] = test system: Staphylococcus aureus; assay: Antimicrobial activity against Staphylococcus aureus ATCC 29213 by broth microdilution method; assay type: functional; in short: as §1
[8] = test system: Staphylococcus aureus; assay: Antimicrobial activity against methicillin-resistant Staphylococcus aureus OC3726 by broth microdilution method; assay type: functional; in short: as §2
[9] = test system: Staphylococcus aureus; assay: Antimicrobial activity against methicillin-resistant Staphylococcus aureus OC2878 by broth microdilution method; assay type: functional; in short: as §2
[10] = test system: Staphylococcus aureus; assay: Antimicrobial activity against Staphylococcus aureus OC4172 by broth microdilution method; assay type: functional; in short: as §1
[11] = Inhibition of Escherichia coli MurF
[12] = test system: Escherichia coli; assay: Antimicrobial activity against LPS-deffective Escherichia coli OC2530 by broth microdilution method in presence of polymyxin B nonapeptide; assay type: functional; in short: as §1
[13] = test system: Escherichia coli; assay: Antimicrobial activity against Escherichia coli OC2605 by broth microdilution method in presence of polymyxin B nonapeptide; assay type: functional; in short: as §1
[14] = test system: Escherichia coli; assay: Antimicrobial activity against Escherichia coli OC9040 by broth microdilution method in presence of polymyxin B nonapeptide; assay type: functional; in short: as §1
[15] = test system: Escherichia coli; assay: Antimicrobial activity against Escherichia coli ATCC 25922 by broth microdilution method in presence of polymyxin B nonapeptide; assay type: functional; in short: as §1
[16] = test system: Enterococcus faecalis; assay: Antimicrobial activity against Enterococcus faecalis ATCC 29212 by broth microdilution method in presence of polymyxin B nonapeptide; assay type: functional; in short: as §1
[17] = test system: Enterococcus faecium; assay: Antimicrobial activity against Enterococcus faecium OC3312 by broth microdilution method in presence of polymyxin B nonapeptide; assay type: functional; in short: as §1
[18] = test system: Staphylococcus aureus; assay: Antimicrobial activity against Staphylococcus aureus ATCC 29213 by broth microdilution method in presence of polymyxin B nonapeptide; assay type: functional; in short: as §1
[19] = test system: Staphylococcus aureus; assay: Antimicrobial activity against methicillin-resistant Staphylococcus aureus OC3726 by broth microdilution method in presence of polymyxin B nonapeptide; assay type: functional
In short: (§3)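 CLSI broth microdilution MIC run in the presence of polymyxin B nonapeptide (PMBN) at 2 μg/ml as a permeabilizer.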

[20] = test system: Staphylococcus aureus; assay: Antimicrobial activity against methicillin-resistant Staphylococcus aureus OC2878 by broth microdilution method in presence of polymyxin B nonapeptide; assay type: functional; in short: as §3
[21] = test system: Staphylococcus aureus; assay: Antimicrobial activity against Staphylococcus aureus OC4172 by broth microdilution method in presence of polymyxin B nonapeptide; assay type: functional; in short: as §1
[22] = test system: Escherichia coli; assay: Antimicrobial activity against LPS-deffective Escherichia coli OC2530 assessed as cell lysis at 2 times MIC by light microscopy; assay type: functional, organism-based
In short: (§4)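 Cells were fixed on a glass slide under a coverslip and viewed by light microscopy at ×100/×1.25 oil immersion. Representative images were taken.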

[23] = test system: Escherichia coli; assay: Antimicrobial activity against LPS-deffective Escherichia coli OC2530 assessed as cell lysis at 4 times MIC by light microscopy; assay type: functional, organism-based; in short: as §4
[24] = test system: Escherichia coli; assay: Antimicrobial activity against LPS-deffective Escherichia coli OC2530 assessed as growth inhibition at MIC by light microscopy; assay type: functional, organism-based
[25] = test system: Escherichia coli; assay: Antimicrobial activity against LPS-deffective Escherichia coli OC2530 at 0.5 times MIC by light microscopy relative to control; assay type: functional, organism-based; in short: as §4
[26] = test system: Escherichia coli; assay: Antimicrobial activity against LPS-deffective Escherichia coli OC2530 at 0.5 times MIC after 4 hrs by light microscopy relative to control; assay type: functional, organism-based; in short: as §4
[27] = test system: Escherichia coli; assay: Antimicrobial activity against LPS-deffective Escherichia coli OC2530 assessed as log reduction in bacterial count at 2 times MIC after 30 mins relative to control; assay type: functional
[28] = test system: Escherichia coli; assay: Antimicrobial activity against LPS-deffective Escherichia coli OC2530 assessed as log reduction in bacterial count at 4 times MIC after 30 mins relative to control; assay type: functional
[29] = test system: Escherichia coli; assay: Antimicrobial activity against LPS-deffective Escherichia coli OC2530 at MIC after 30 mins relative to control; assay type: functional, organism-based
[30] = test system: Escherichia coli; assay: Antimicrobial activity against LPS-deffective Escherichia coli OC2530 at 0.5 times MIC after 30 mins relative to control; assay type: functional, organism-based
[31] = test system: Escherichia coli; assay: Bactericidal activity against LPS-deffective Escherichia coli OC2530 assessed as log reduction in bacterial count at 2 times MIC after 3 hrs relative to control; assay type: functional
[32] = test system: Escherichia coli; assay: Bactericidal activity against LPS-deffective Escherichia coli OC2530 assessed as log reduction in bacterial count at =>2 times MIC after 3 hrs relative to control; assay type: functional
[33] = test system: Escherichia coli; assay: Antimicrobial activity against LPS-deffective Escherichia coli OC2530 at =< MIC after 3 hrs relative to untreated control; assay type: functional, organism-based
[34] = test system: Escherichia coli; assay: Antimicrobial activity against LPS-deffective Escherichia coli OC2530 at MIC after 3 hrs relative to untreated control; assay type: functional
[35] = test system: Escherichia coli; assay: Antimicrobial activity against LPS-deffective Escherichia coli OC2530 assessed as cell aggregation at 0.5 times MIC by light microscopy relative to untreated control; assay type: functional, organism-based; in short: as §4
[36] = test system: Escherichia coli; assay: Antimicrobial activity against LPS-deffective Escherichia coli OC2530 assessed as cell aggregation at 0.5 times MIC by TEM relative to untreated control; assay type: functional, organism-based
In short: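 At 5 h, cells were fixed in 1% glutaraldehyde (final) for 1 h at room temperature, pelleted, and resuspended in PBS. They were negatively stained with 1% ammonium molybdate and imaged by TEM at ×15,000.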

[37] = test system: Escherichia coli; assay: Antimicrobial activity against LPS-deffective Escherichia coli OC2530 harboring pMurF plasmid by broth microdilution method in presence of chloramphenicol; assay type: functional
In short: (§5)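 CLSI broth microdilution MIC for OC2530 carrying plasmid (empty pASK or pMurF). Medium contained chloramphenicol 3 μg/ml to keep the plasmid and AHT 100 ng/ml to induce MurF expression.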

[38] = test system: Escherichia coli; assay: Antimicrobial activity against LPS-deffective Escherichia coli OC2530 harboring pASK plasmid by broth microdilution method in presence of chloramphenicol; assay type: functional; in short: as §5
[39] = test system: Escherichia coli; assay: Inhibition of LPS-deficient Escherichia coli OC2530 MurF assessed as UDP-MurNAc-tripeptide substrate level at 0.5 times MIC by HPLC (reference value: 1 mAU)
[40] = test system: Escherichia coli; assay: Inhibition of LPS-deficient Escherichia coli OC2530 MurF assessed as UDP-MurNAc-tripeptide substrate level at 2 times MIC by HPLC (reference value: 1 mAU)
[41] = test system: Escherichia coli; assay: Inhibition of LPS-deficient Escherichia coli OC2530 MurF assessed as UDP-MurNAc-tripeptide substrate level at 4 times MIC by HPLC (reference value: 1 mAU)
[42] = test system: Escherichia coli; assay: Inhibition of LPS-deficient Escherichia coli OC2530 MurF assessed as UDP-MurNAc-pentapeptide product level at 0.5 times MIC by HPLC (reference value: 1 mAU)
[43] = test system: Escherichia coli; assay: Inhibition of LPS-deficient Escherichia coli OC2530 MurF assessed as UDP-MurNAc-pentapeptide product level at 2 times MIC by HPLC (reference value: 1 mAU)
[44] = test system: Escherichia coli; assay: Inhibition of LPS-deficient Escherichia coli OC2530 MurF assessed as UDP-MurNAc-pentapeptide product level at 4 times MIC by HPLC (reference value: 1 mAU)
[45] = test system: Escherichia coli; assay: Inhibition of LPS-deficient Escherichia coli OC2530 MurF harboring pASK plasmid assessed as UDP-MurNAc-tripeptide substrate level at 2 times MIC by HPLC (reference value: 63 +/- 4 mAU)
In short: (§6)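 Compound added at 2× MIC from 500× stock (DMSO control). After 30 min, muropeptides extracted and quantified by HPLC peak area (mAU); representative of two independent experiments.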

[46] = test system: Escherichia coli; assay: Inhibition of LPS-deficient Escherichia coli OC2530 MurF harboring pMurF plasmid assessed as UDP-MurNAc-tripeptide substrate level at 2 times MIC by HPLC (reference value: 220 +/- 65 mAU); in short: as §6
[47] = test system: Escherichia coli; assay: Inhibition of LPS-deficient Escherichia coli OC2530 MurF harboring pASK plasmid assessed as UDP-MurNAc-pentapeptide product level at 2 times MIC by HPLC (Rvb =880 +/- 17 mAU); in short: as §6
[48] = test system: Escherichia coli; assay: Inhibition of LPS-deficient Escherichia coli OC2530 MurF harboring pMurF plasmid assessed as UDP-MurNAc-pentapeptide product level at 2 times MIC by HPLC (reference value: 2674 +/- 696 mAU); in short: as §6
[49] = test system: Escherichia coli; assay: Inhibition of LPS-deficient Escherichia coli OC2530 MurF assessed as UDP-MurNAc-tripeptide substrate level at MIC by HPLC (reference value: 1 fold of control)
[50] = test system: Escherichia coli; assay: Inhibition of LPS-deficient Escherichia coli OC2530 MurF assessed as UDP-MurNAc-pentapeptide product level at MIC by HPLC (reference value: 1 fold of control)

CC(C)C[C@@H]1NC(=O)[C@@H](Cc2ccccc2)NC(=O)[C@H](CCN)NC(=O)[C@@H](NC(=O)[C@H](CCN)NC(=O)[C@@H](N)[C@@H](C)O)CCNC(=O)[C@H]([C@@H](C)O)NC(=O)[C@H](CCN)NC(=O)[C@H](CCN)NC1=O [POLYMYXIN B NONAPEPTIDE] (H-T[Dab][Dab][Dab][dF]L[Dab][Dab]T; lactam 3-C)
MIC [1]: 16 µg/mL (≈ 16.6 µM)
MIC [2]: 32 µg/mL (≈ 33.2 µM)
MIC [3]: 64 µg/mL (≈ 66.4 µM)
MIC [4]: 64 µg/mL (≈ 66.4 µM)
MIC [5]: > 64 µg/mL
MIC [6]: > 64 µg/mL
MIC [7]: > 64 µg/mL
MIC [8]: > 64 µg/mL
MIC [9]: > 64 µg/mL
MIC [10]: > 64 µg/mL

COc1ccc2nc(OC)c([C@@H](c3ccccc3)[C@](O)(CCN(C)C)c3ccccc3)cc2c1
IC50 [11]: 24 µM
MIC [1]: 8 µg/mL (≈ 17.5 µM)
MIC [2]: > 32 µg/mL
MIC [3]: > 32 µg/mL
MIC [4]: > 32 µg/mL
MIC [5]: > 32 µg/mL
MIC [6]: > 32 µg/mL
MIC [7]: > 32 µg/mL
MIC [8]: > 32 µg/mL
MIC [9]: > 32 µg/mL
MIC [10]: > 32 µg/mL
MIC [12]: 2 µg/mL
MIC [13]: 4 µg/mL
MIC [14]: 8 µg/mL
MIC [15]: 8 µg/mL
MIC [16]: > 32 µg/mL
MIC [17]: > 32 µg/mL
MIC [18]: > 32 µg/mL
MIC [19]: > 32 µg/mL
MIC [20]: > 32 µg/mL
MIC [21]: > 32 µg/mL
Activity [22]: Active
Activity [23]: Active
Activity [24]: Active
Activity [25]: inactive
Activity [26]: Active
FC [27]: 1
FC [28]: 2
Activity [29]: Active
Activity [30]: Active
FC [31]: 5
FC [32]: 5
Activity [33]: inactive
fold change (FC) [34]: 0.3
Activity [35]: Active
Activity [36]: Active
MIC [37]: 16 µg/mL
MIC [38]: 16 µg/mL
Activity (fold of control) [39]: 6
Activity (fold of control) [40]: 89
Activity (fold of control) [41]: 63
Activity (fold of control) [42]: 1.62
Activity (fold of control) [43]: 0.33
Activity (fold of control) [44]: 0.15
Activity [45]: 1200 mAU
Activity [46]: 933 mAU
Activity [47]: 213 mAU
Activity [48]: 351 mAU
Activity (fold of control) [49]: 27
Activity (fold of control) [50]: 1.48

— ChEMBL document CHEMBL1671657, “MurF inhibitors with antibacterial activity: effect on muropeptide levels” (Antimicrob Agents Chemother, 2009)
